Screens from PubChem BioAssay.
Sampled rows, rich in hits. Any-hit rate of the full collection: about 5.1%.
STAT1 inh: inhibitors of IFN-gamma induced STAT1 signaling; NIH 3T3 STAT1-luciferase reporter, luminescence; inhibition, % at 5.5 µM; 200,000 tested, 0.35% active; AID 920;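 active = inhibition above a set limit, the mean inhibition across all tested compounds plus 3 SD, cut at about 34% in these data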
NF-kB neuron act: raises NF-kB expression in human neuronal cells; NF-kB reporter expression; active compounds read high; fold change at 12.5 µM; 190,000 tested, 1.6% active; AID 1239; in the data active = fold change above about 3.3
STAT3 blocker: STAT3 signaling inhibition; U3A cells, IL-6 STAT3-luciferase reporter, luminescence; host cell line lacks STAT1; inhibition, % at 5.5 µM; 190,000 tested, 0.89% active; AID 862;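 active = inhibition above the mean inhibition across all screened compounds plus 3 SD, cut at about 44% in these data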
APP 5'UTR act: APP 5'UTR luciferase reporter activation; activation, % at 2 µM; AID 1276; 190,000 tested, 1% active; SH-SY5Y APP 5'UTR luciferase reporter, luminescence; zero percent = DMSO vehicle wells;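 active = activation above a set limit, based on mean plus 3 SD of controls, cut at about 140% in these data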
STAT3 act: activators of IL-6 induced STAT3 signaling; activation (% of control), % at 5.6 µM; AID 871; 190,000 tested, 0.91% active; U3A cells, IL-6 STAT3-luciferase reporter, luminescence; 100% = signal with IL-6 EC80 alone;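 active = activation above the screen-wide mean of compound activation plus 3 SD, cut at about 130% in these data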
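Detection: reporter luminescence signal / Assay system: STAT1-lacking human U3A cells, STAT3 luciferase reporter / Incubation: compound pre-incubation 1 h before IL-6, then 6 h stimulation at 37 °C / Control set: IL-6-only high control / Read-out: % activation relative to IL-6 control / Probe or stimulus: Interleukin-6, 33 ng/mL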
STAT1 activator: activators of IFN-gamma induced STAT1 signaling. 200,000 tested, 2.6% active. activation (% of control), % at 5.5 µM. NIH 3T3 STAT1-luciferase reporter, luminescence; 100% = IFN-gamma alone, no compound;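 active = activation above the screen-wide mean activation plus 3 SD, cut at about 130% in these data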
STAT1 activ conf: STAT1 activation, confirmation assay | 1,200 tested, 97% active | shares compounds with STAT1 activator | activation (% of control), % at 5.7 µM | NIH 3T3 STAT1-luciferase reporter, IFN-gamma potentiation, luminescence; 100% = IFN-gamma EC80 alone, no compound;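 active = activation above a set limit carried over from the earlier primary STAT1 screen, cut at about 140% in these data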
NFkB act STAT1ct: counter-screen for STAT1 activators: NF-kappaB activation; shares compounds with STAT1 activator; HEK293T NF-kB luciferase reporter, TNF-alpha stimulated, luminescence; 100% = TNF-alpha with vehicle only; activation (% of control), % at 5.7 µM; 1,200 tested, 43% active; AID 1306;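 active = activation above the mean of solvent-only control wells plus 3 SD, set per campaign, cut at about 130% in these data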;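 also: TNF-alpha given at a submaximal dose yielding about 80% of full reporter signal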
STAT3 act 2: human STAT3 activation in STAT1 activator counter-screen. shares compounds with STAT1 activator. U3A cells STAT3-luciferase reporter, IL-6, luminescence; cells lack STAT1; 100 = IL-6 alone, no compound effect. 1,200 tested, 46% active. activation (% of control), % at 5.7 µM;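 active = activation above the solvent-only control well mean plus 3 SD, set per plate batch, cut at about 110% in these data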;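 also: higher means more STAT3 reporter activation so hits are non-selective activators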
Hits are given with their value; i = inactive; nt = not tested or not shown.

SMILES	STAT1 inh	NF-kB neuron act	STAT3 blocker	APP 5'UTR act	STAT3 act	STAT1 activator	STAT1 activ conf	NFkB act STAT1ct	STAT3 act 2
Cc1ccc2nc(NC(=O)c3ccc(Cl)s3)sc2c1	i	5.29	i	i	i	152.5	248.8	137.8	i
O=C(Nc1ncc(Cc2ccccc2)s1)C1COc2ccccc2O1 (stereo not drawn)	i	i	i	164	i	184	192	i	114
Cc1ccc(C(=O)c2sc3nsc(C)c3c2N)cc1	i	6.3	i	198	i	154	239	145	114
Clc1ccc(-n2nnc(-c3cccnc3)n2)cc1Cl	i	i	nt	i	nt	159.3	149.2	i	i
Cc1ccc(Cc2cnc(NC(=O)c3cccs3)s2)cc1	i	7.1	i	170	i	171	219	143	133
CC(C)(C)c1ccc(/C=C/C(=O)Nc2ccncc2)cc1	i	i	i	i	i	i	nt	nt	nt
Cc1ccc(C(=O)Nc2nc3ccccc3s2)s1	i	4.2	i	157.2	i	157.1	264.1	i	i
Cc1cccc(NC(=O)c2cnc3ccccn3c2=O)c1	i	i	i	i	i	i	nt	nt	nt
C/C(=C\c1ccccc1)C(=O)Nc1nccs1	i	i	i	i	i	153.7	162.7	i	i
Clc1ccc(SCc2nc3ccccc3[nH]2)cc1	i	i	i	i	i	i	nt	nt	nt
c1ccc2cc(OCc3nc4ccccc4[nH]3)ccc2c1	i	5.1	i	184	i	163	200	i	i
C=CCNc1nc(-c2cc3ccccc3o2)cs1	i	7.5	i	210	i	185	226	i	i
O=C(Nc1ncc(Cc2ccccc2)s1)c1cccs1	i	8.4	i	194	i	154	276	142	122
O=C(Nc1nnc(C2CCCCC2)s1)c1cccs1	i	i	i	i	i	i	nt	nt	nt
CNC(=O)CC1C(=O)N(c2ccc(Cl)cc2)C(=S)N1CCc1ccc(OC)c(OC)c1 (stereo not drawn)	i	i	i	i	i	i	nt	nt	nt
CCC(C)NC(=O)c1cc(-c2ccc(OC)cc2)on1 (stereo not drawn)	i	3.35	i	i	i	156.9	178.8	i	i
CCCCSc1cnn(-c2ccccc2)c(=O)c1SCCCC	i	i	i	i	i	i	nt	nt	nt
Cc1cc(C)n(Cc2nc3ccccc3n2C)n1	i	i	i	i	i	i	nt	nt	nt
COc1ccccc1N1CCN(C(=O)c2ccccc2NC(=O)C2CCCCC2C(=O)O)CC1 (stereo not drawn)	i	i	i	i	i	i	nt	nt	nt
CC(/C=C/c1ccc(OCc2ccccc2)cc1)=N\O	i	i	i	i	i	157.4	176.9	134.2	112.3
N#Cc1c(NC(=O)CCCC(=O)O)sc2c1CCCCC2	i	i	i	i	i	i	nt	nt	nt
COc1ncccc1-c1nnn(-c2ccc(F)cc2)n1	i	3.76	nt	i	nt	155.3	193.8	i	112.5
O=C(CN1C(=O)NC2(CCCCCC2)C1=O)c1ccc2c(c1)OCCO2	i	i	i	i	i	160.5	177.7	136.1	125.8
O=Cc1cn(-c2ccccc2)nc1-c1ccc2c(c1)OCCO2	i	6.9	i	140	i	160	193	134	i
COc1ccc(CCn2c(=O)c3cccnc3n(Cc3ccc([N+](=O)[O-])cc3)c2=O)cc1OC	i	i	i	i	i	i	nt	nt	nt
SMILES	STAT1 inh	NF-kB neuron act	STAT3 blocker	APP 5'UTR act	STAT3 act	STAT1 activator	STAT1 activ conf	NFkB act STAT1ct	STAT3 act 2
COCCNC(=O)c1ccc(C(=O)C(=O)c2ccccc2)cc1	i	i	i	i	i	i	nt	nt	nt
CCN(CC)c1ccc(C=C2C(=O)OC3(CCCCC3)OC2=O)cc1	i	i	i	i	i	i	nt	nt	nt
CC(C)c1ccc(/C=N/NC(=O)c2cccc(Cl)c2)cc1	i	5.7	i	i	i	184	220	137	126
O=C(N/N=C/C=C/c1ccccc1[N+](=O)[O-])c1cc(-c2ccccc2)n[nH]1	i	i	i	i	i	i	nt	nt	nt
CC(OC(=O)c1ccc2c(=O)n3c(nc2c1)CCCCC3)C(=O)Nc1ncc(Cl)cc1Cl (stereo not drawn)	i	i	i	i	i	i	nt	nt	nt
Cc1ccc(C(=O)c2ccccc2C(=O)OCC(=O)Nc2ccc(SC(F)F)cc2)cc1	i	i	i	i	i	i	nt	nt	nt
COc1ncccc1-c1nnn(-c2ccc(C)cc2)n1	i	3.72	nt	i	nt	152.3	205.2	140.8	117.2
COC(=O)c1ccncc1C(=O)Nc1ccc(OC)cc1	i	i	i	i	i	i	nt	nt	nt
Cc1cccc(Nc2nc3ccccc3s2)c1C	i	9.25	i	158.1	i	174.4	218.1	151.2	i
Cc1ccccc1OCCn1cc(C(=O)C(=O)N2CCOCC2)c2ccccc21	i	i	i	i	i	i	nt	nt	nt
O=C(O)COc1ccccc1/C=N/NC(=O)Cc1csc(Nc2cccc(C(F)(F)F)c2)n1	i	i	i	i	i	i	nt	nt	nt
c1ccc(C2=Nc3ccccc3NC(c3ccccc3)C2)cc1 (stereo not drawn)	i	i	i	i	i	i	nt	nt	nt
COc1cccc(-c2noc(-c3ccoc3C)n2)c1	i	i	i	i	i	159.9	192.0	134.3	110.8
CC(C)(C)c1ccc(OCc2nc(-c3ccccn3)no2)c(Br)c1	i	3.7	i	164	i	158	219	143	131
O=C(NCC1COc2ccccc2O1)c1ccc(NC(=O)c2ccco2)cc1 (stereo not drawn)	i	i	i	i	i	i	nt	nt	nt
COc1ccc(/C=C(\CC(=O)O)c2nc3ccccc3o2)cc1	i	i	i	i	i	151	160	136	116
CCN(CC)S(=O)(=O)c1ccc(N=N/C(C(C)=O)=C(/C)O)cc1	i	i	i	i	i	i	nt	nt	nt
CN(C(=O)Nc1ccc(Cl)c(Cl)c1)c1ccccc1C(=O)O	i	i	i	i	i	i	nt	nt	nt
O=C(CC1NC(=O)NC1=O)Nc1ccc(Cl)cc1 (stereo not drawn)	i	i	i	i	i	i	nt	nt	nt
Cc1ccc(/C=N/c2sc3c(c2C#N)CCC3)o1	i	i	i	i	i	167	188	135	i
c1ccc(-c2ncc(CSc3nncn3-c3ccccc3)s2)cc1	i	i	i	i	i	i	nt	nt	nt
CC1Cc2ccccc2N1C(=O)/C=C/c1cccc(F)c1 (stereo not drawn)	i	6.3	i	189	i	158	202	141	i
COc1ccc(S(=O)(=O)NC2CCCCC2)cc1-n1cnnn1	i	i	i	i	i	i	nt	nt	nt
CCCc1[nH]n(-c2ccc(F)cc2)c(=O)c1C=Nc1cccc(F)c1	i	i	i	i	i	i	nt	nt	nt
